Reference: ChEMBL document CHEMBL3351267, “Curcuminoid derivatives enhance telomerase activity in an in vitro TRAP assay” (Bioorg Med Chem Lett, 2014)
Active and inactive are the calls of the source. The rule behind the calls is not given here.

What was measured:
[1] = molecular target: Telomerase reverse transcriptase (Homo sapiens) (UniProt O14746); experiment: Activation of human telomerase activity expressed in HEK293T cells incubated for 30 mins by modified TRAP assay; assay type: cell-based; conditions: HEK-293T
Telomerase reverse transcriptase (Homo sapiens), sequence (O14746 whole entry): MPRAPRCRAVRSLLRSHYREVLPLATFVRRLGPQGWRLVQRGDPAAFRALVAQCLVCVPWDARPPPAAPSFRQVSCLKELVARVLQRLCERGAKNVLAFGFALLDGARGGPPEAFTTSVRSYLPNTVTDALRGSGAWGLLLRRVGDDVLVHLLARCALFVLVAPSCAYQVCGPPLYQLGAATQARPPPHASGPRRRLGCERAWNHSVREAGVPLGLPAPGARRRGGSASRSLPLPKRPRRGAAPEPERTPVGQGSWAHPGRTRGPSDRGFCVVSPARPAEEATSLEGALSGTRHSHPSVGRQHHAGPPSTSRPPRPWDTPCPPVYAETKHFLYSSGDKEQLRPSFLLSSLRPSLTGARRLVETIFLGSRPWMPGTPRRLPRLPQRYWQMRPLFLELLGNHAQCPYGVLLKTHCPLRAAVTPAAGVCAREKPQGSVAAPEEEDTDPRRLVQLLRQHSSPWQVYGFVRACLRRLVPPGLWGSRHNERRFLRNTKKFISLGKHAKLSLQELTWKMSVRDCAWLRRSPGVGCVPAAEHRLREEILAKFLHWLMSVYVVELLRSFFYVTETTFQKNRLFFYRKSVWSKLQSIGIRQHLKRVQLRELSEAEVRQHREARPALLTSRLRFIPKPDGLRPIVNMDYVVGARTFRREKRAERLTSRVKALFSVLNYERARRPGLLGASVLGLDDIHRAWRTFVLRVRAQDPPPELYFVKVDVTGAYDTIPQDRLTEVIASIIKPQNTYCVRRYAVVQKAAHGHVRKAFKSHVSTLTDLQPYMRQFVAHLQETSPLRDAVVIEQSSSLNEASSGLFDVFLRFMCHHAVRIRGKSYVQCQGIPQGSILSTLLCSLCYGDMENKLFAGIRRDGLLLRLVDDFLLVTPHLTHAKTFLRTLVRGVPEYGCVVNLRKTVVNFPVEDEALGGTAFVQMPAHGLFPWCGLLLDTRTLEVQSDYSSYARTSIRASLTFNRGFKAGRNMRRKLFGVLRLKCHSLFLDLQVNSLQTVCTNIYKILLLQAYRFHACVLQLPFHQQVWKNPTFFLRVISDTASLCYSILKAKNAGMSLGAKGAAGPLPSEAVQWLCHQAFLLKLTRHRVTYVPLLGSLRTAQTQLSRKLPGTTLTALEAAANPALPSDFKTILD
Method in brief: (§1)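 Telomerase came from crude lysate of HEK293T cells transfected with hTERT and hTR plasmids. MTS primer and compound were incubated in telomerase reaction buffer at 30 °C for 30 min, then removed by two phenol–chloroform extractions. Products were ethanol-precipitated, PCR-amplified with FAM-tagged primer, run on 8% non-denaturing acrylamide and phosphorimaged. Accumulated product intensity was averaged over three independent experiments.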

[2] = molecular target: Telomerase reverse transcriptase (Homo sapiens) (UniProt O14746); experiment: Activation of human telomerase activity expressed in HEK293T cells at 60 uM incubated for 30 mins by modified TRAP assay; assay type: cell-based; conditions: HEK-293T; method in brief: as §1
[3] = molecular target: Telomerase reverse transcriptase (Homo sapiens) (UniProt O14746); experiment: Activation of human telomerase activity expressed in HEK293T cells at 20 to 60 uM incubated for 30 mins by modified TRAP assay; assay type: cell-based; conditions: HEK-293T; method in brief: as §1
[4] = molecular target: Telomerase reverse transcriptase (Homo sapiens) (UniProt O14746); experiment: Activation of human telomerase activity expressed in HEK293T cells assessed as increase in telomer products intensity incubated for 30 mins by modified TRAP assay; assay type: cell-based; conditions: HEK-293T; method in brief: as §1
[5] = molecular target: Telomerase reverse transcriptase (Homo sapiens) (UniProt O14746); experiment: Activation of human telomerase activity expressed in HEK293T cells assessed as increase in telomer products length incubated for 30 mins by modified TRAP assay; assay type: cell-based; conditions: HEK-293T; method in brief: as §1
[6] = molecular target: Telomerase reverse transcriptase (Homo sapiens) (UniProt O14746); experiment: Activation of human telomerase activity expressed in HEK293T cells incubated for 30 mins by modified TRAP assay and phosphorimage analysis; assay type: cell-based; conditions: HEK-293T; method in brief: as §1
[7] = molecular target: Telomerase reverse transcriptase (Homo sapiens) (UniProt O14746); experiment: Activation of human telomerase activity expressed in HEK293T cells at 60 uM incubated for 30 mins by modified TRAP assay and phosphorimage analysis; assay type: cell-based; conditions: HEK-293T; method in brief: as §1
[8] = molecular target: Telomerase reverse transcriptase (Homo sapiens) (UniProt O14746); experiment: Activation of human telomerase activity expressed in HEK293T cells assessed as increase in telomer products length at 40 uM by modified TRAP assay and phosphorimage analysis; assay type: cell-based; conditions: HEK-293T, TDE = time-dependent effect
Method in brief: (§2)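 This was a time course at 40 µM compound, with the compound-free set run in parallel. The telomerase source was lysate of HEK293T cells transfected with hTERT/hTR. Reactions ran at 30 °C, and 100 µl was withdrawn at set times and heat-stopped at 95 °C for 10 min. Products were purified, PCR-amplified with FAM primer, and separated on 8% non-denaturing gel with phosphorimaging. Intensities came from three independent experiments.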

[9] = molecular target: Telomerase reverse transcriptase (Homo sapiens) (UniProt O14746); experiment: Activation of human telomerase activity expressed in HEK293T cells assessed as increase in telomer products intensity at 40 uM by modified TRAP assay and phosphorimage analysis; assay type: cell-based; conditions: HEK-293T, TDE = time-dependent effect; method in brief: as §2
Thermus aquaticus = experiment: Inhibition of Thermus aquaticus DNA polymerase at 5 uM

| SMILES | Activity [1] | fold change (FC) [2] | further results |
| --- | --- | --- | --- |
| COc1cc(/C=C/C(O)=C/C(=O)/C=C/c2ccc(O)cc2)ccc1O | inactive | – | – |
| COc1cc(/C=C/c2cc(/C=C/c3ccc(OCCCCC[n+]4ccccc4)c(OC)c3)on2)ccc1OCCCCC[n+]1ccccc1 | – | 3 | – |
| COc1cc(/C=C/C(=O)CC(=O)/C=C/c2ccc(OCCCCC[n+]3ccccc3)cc2)ccc1O | – | 3 | – |
| COc1cc(CC/C=C/C(=O)CCc2ccc(OCCCCC[n+]3ccccc3)c(OC)c2)ccc1OCCCCC[n+]1ccccc1 | – | – | Activity [3]: inactive |
| COc1cc(/C=C/C(=O)CC(=O)/C=C/c2ccc(OCCCCC[n+]3ccccc3)c(OC)c2)ccc1O | – | 3 | – |
| COc1cc(/C=C/C(=O)CC(=O)/C=C/c2ccc(OCCO)c(OC)c2)ccc1OCCO | inactive | – | – |
| COc1cc(/C=C/C(=O)CC(=O)/C=C/c2ccc(OCCCCC[n+]3ccccc3)c(OC)c2)ccc1OCCCCC[n+]1ccccc1 | Dose-dependent effect | 5 | Activity [4]: Dose-dependent effect; Activity [5]: Dose-dependent effect; Activity [6]: Dose-dependent effect; fold change (FC) [7]: < 5; Activity [8]: tde; Activity [9]: tde; inhibition (Thermus aquaticus): Active |
| O=C(/C=C/c1ccc(O)cc1)CC(=O)/C=C/c1ccc(O)cc1 | inactive | – | – |

More lines, main results first:

| Activity [1] | fold change (FC) [2] | SMILES | further results |
| --- | --- | --- | --- |
| inactive | – | COc1cc(CCC(=O)CC(=O)CCc2ccc(O)c(OC)c2)ccc1O | – |
| inactive | – | COc1cc(/C=C/C(=O)CC(=O)/C=C/c2ccc(O)c(OC)c2)ccc1O | – |
| – | 3 | COc1cc(/C=C/C(=O)CC(=O)/C=C/c2ccc(O)cc2)ccc1OCCCCC[n+]1ccccc1 | – |
| inactive | – | COc1cc(CCC(O)CC(O)CCc2ccc(O)c(OC)c2)ccc1O (stereo not given) | – |
